One experiment relates to HepG2. The experiment in a line: Cytoprotection against 8 mM acetaminophen-induced human HepG2 cells assessed as cell viability at 10 uM after 24 hrs by MTT assay (reference value: 0 +/- 2%). It is filed as functional. As to conditions: in the assay text read “after 48 hrs” for “after 24 hrs”. The essentials:
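HepG2 cells seeded at 1.5 × 10^4 cells/well in DMEM and grown 24 h at 37 °C, 5% CO2. Compound (10 μM) then added together with 8 mM acetaminophen; bicyclol 10 μM plus 8 mM acetaminophen served as reference. Cultured 48 h, then 0.5 mg/mL MTT for 4 h, formazan OD read at 570 nm. Mean ± SD of four independent experiments; Student's t-test.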

The target of another experiment is Histone deacetylase 1 (Homo sapiens, UniProt Q13547). The experiment in a line: Inhibition of HDAC1 (unknown origin) using H3(1 to 21)K9 after 60 mins by fluorescence assay.
The subject of a further experiment is A549. The experiment in a line: Cytotoxicity against human A549 cells assessed as growth inhibition at 10 uM after 72 hrs by coulter counting method. It is filed as functional, cell-based.
In another experiment the test system is Peritoneal macrophage. The experiment is described as follows: Inhibition of LPS-induced TNFalpha secretion in C57BL6J mouse peritoneal macrophages at 10 uM after 24 hrs. The experiment is classed as functional, cell-based.
In another experiment the test system is HCT-8. The experiment in a line: Cytotoxicity against human HCT8 cells assessed as growth inhibition at 10 uM after 72 hrs by coulter counting method. It is filed as functional, cell-based.
Another experiment has as its system A2780. The experiment is described as follows: Cytotoxicity against human A2780 cells assessed as growth inhibition at 10 uM after 72 hrs by coulter counting method. The experiment is classed as functional, cell-based.
The subject of a further experiment is BGC-823. The experiment in a line: Cytotoxicity against human BGC823 cells assessed as growth inhibition at 10 uM after 72 hrs by coulter counting method. It is filed as functional, cell-based.
Another experiment has as its system Bel-7402. The experiment is described as follows: Cytotoxicity against human Bel7402 cells assessed as growth inhibition at 10 uM after 72 hrs by coulter counting method. The experiment is classed as functional, cell-based.

Active and inactive are the calls of the source. The rule behind the calls is not given here.

Histone deacetylase 1, sequence (Q13547 whole entry): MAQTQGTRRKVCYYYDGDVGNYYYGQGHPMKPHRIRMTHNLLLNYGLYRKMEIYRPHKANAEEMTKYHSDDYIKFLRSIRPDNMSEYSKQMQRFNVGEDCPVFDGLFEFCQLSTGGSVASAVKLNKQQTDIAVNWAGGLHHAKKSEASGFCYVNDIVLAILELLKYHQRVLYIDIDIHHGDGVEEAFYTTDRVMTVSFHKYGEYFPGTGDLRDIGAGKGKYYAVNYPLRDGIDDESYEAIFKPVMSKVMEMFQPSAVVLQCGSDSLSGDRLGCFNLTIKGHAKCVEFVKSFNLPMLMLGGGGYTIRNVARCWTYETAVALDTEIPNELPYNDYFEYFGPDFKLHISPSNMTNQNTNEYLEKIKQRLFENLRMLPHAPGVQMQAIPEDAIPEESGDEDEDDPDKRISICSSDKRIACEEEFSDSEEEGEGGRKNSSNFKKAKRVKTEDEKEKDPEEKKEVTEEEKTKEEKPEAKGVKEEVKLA

For the molecule `COc1cc([C@H]2Oc3c(OC)cc(CCCO)cc3[C@@H]2CO)ccc1O[C@@H]1O[C@H](CO)[C@@H](O)[C@H](O)[C@H]1O`, the Activity in the experiment with HepG2 was determined as 38.4%. The molecule also registered an IC50 against Histone deacetylase 1 of 3.6 µM. The “growth inhibition (GI)” value in the experiment on A549, with HCT-8, with A2780, in the experiment with BGC-823 and with Bel-7402 was “inactive” throughout. Also, in the experiment on Peritoneal macrophage, the inhibition entry is “inactive”.
On to `COc1cc([C@H]2Oc3c(OC)cc(/C=C/CO[C@@H]4O[C@H](CO)[C@@H](O)[C@H](O)[C@H]4O)cc3[C@@H]2CO)cc(OC)c1O[C@@H]1O[C@H](CO)[C@@H](O)[C@H](O)[C@H]1O`, for which, in the experiment on HepG2, the Activity came out at 30.5%.
Same read-out and setting: next, `COC(=O)c1cc(OC)c2c(c1-c1c(CO)cc(OC)c3c1OCO3)OCO2` [BICYCLOL]: 34.8%; `COc1cc([C@H]2Oc3c(OC)cc(/C=C/CO[C@@H]4O[C@H](CO)[C@@H](O)[C@H](O)[C@H]4O)cc3[C@@H]2CO)ccc1O[C@@H]1O[C@H](CO)[C@@H](O)[C@H](O)[C@H]1O`: 46%.
On the same count and under the same terms, to `COc1cc([C@H]2Oc3c(OC)cc(CCCO)cc3[C@@H]2CO)cc(OC)c1O[C@@H]1O[C@H](CO)[C@@H](O)[C@H](O)[C@H]1O` belongs 31.2%; to `CCC(=O)c1cc(OC)c(O[C@@H]2O[C@H](CO[C@@H]3O[C@@H](C)[C@H](O)[C@@H](O)[C@H]3O)[C@@H](O)[C@H](O)[C@H]2O)c(OC)c1`, 37.6%.
For the molecule `O=C(O)/C=C\c1cc2ccoc2cc1O[C@@H]1O[C@H](CO)[C@@H](O)[C@H](O)[C@H]1O`, the IC50 on Histone deacetylase 1 came to 4.6 µM. In addition, the “growth inhibition (GI)” value with A549, in the experiment on HCT-8, in the experiment on A2780, in the experiment on BGC-823 and in the experiment with Bel-7402 was “inactive” each time. The inhibition result in the experiment with Peritoneal macrophage was “inactive”.
With `COc1cc([C@H]2Oc3c(OC)cc(CCCO)cc3[C@@H]2CO[C@@H]2O[C@H](CO[C@@H]3O[C@@H](C)[C@H](O)[C@@H](O)[C@H]3O)[C@@H](O)[C@H](O)[C@H]2O)ccc1O`, in the experiment on HepG2, the Activity is recorded as 37.4%.
Consider `COc1cc([C@@H](O)[C@H](CO)Oc2c(OC)cc(CCC(C)O)cc2OC)cc(OC)c1O[C@@H]1O[C@H](CO)[C@@H](O)[C@H](O)[C@H]1O` (some centres not stated), for which, in the experiment on HepG2, the Activity worked out at 38.9%.

The values above are taken from ChEMBL document CHEMBL4190195, “Bioactive Glycosides from the Twigs of Litsea cubeba” (J Nat Prod, 2017).
